Results as given in ChEMBL document CHEMBL4765376, “Discovery of an Orally Available Diazabicyclooctane Inhibitor (ETX0282) of Class A, C, and D Serine β-Lactamases” (J Med Chem, 2020).
pKi: −log10 of the molar value. ≈ marks a conversion by molar mass, not a printed value.

How the values were obtained:
[1] = Inhibition of bacterial TEM-1 assessed as equilibrium constant using nitrocefin as chromogenic substrate by absorbance plate reader analysis
Escherichia coli [2] = assay: Synergistic antibacterial activity against Escherichia coli ARC 6077 drug resistant clinical isolates assessed as MIC for cefpodoxime antibacterial activity by CLSI based broth dilution method (Rvb > 64 ug/ml); type: functional
Escherichia coli [3] = assay: Antibacterial activity against Escherichia coli ARC 6077 drug resistant clinical isolates assessed as reduction in bacterial growth by CLSI based broth dilution method; type: functional
Outline: (§1)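 Broth microdilution per CLSI in cation-adjusted Mueller–Hinton broth against drug-resistant clinical isolates; MIC read as the lowest concentration preventing bacterial growth.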

Citrobacter freundii [4] = assay: Synergistic antibacterial activity against Citrobacter freundii ARC 3518 carbapenem resistant clinical isolates assessed as MIC for cefpodoxime antibacterial activity by CLSI based broth dilution method (Rvb > 64 ug/ml); type: functional
Klebsiella pneumoniae [5] = assay: Synergistic antibacterial activity against Klebsiella pneumoniae ARC 6107 carbapenem resistant clinical isolates assessed as MIC for cefpodoxime antibacterial activity by CLSI based broth dilution method (Rvb > 64 ug/ml); type: functional
[6] = Volume of distribution at steady state in Sprague-Dawley rat at 10 mg/kg, iv by LC/MS/MS analysis; type: ADME, organism-based; conditions: in vivo, read-out: Vdss
Outline: (§2)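 Jugular vein-cannulated male Sprague Dawley rats, 180–200 g, n = 3, given 10 mg/kg iv in 0.9% saline. Formulation pH checked at 4–7. […] Half-life taken from linear regression of the semilog concentration–time plot.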

Enterobacter cloacae [7] = assay: Antibacterial activity against Enterobacter cloacae ARC 6049 drug resistant clinical isolates assessed as reduction in bacterial growth by CLSI based broth dilution method; type: functional
Outline: as §1

Klebsiella oxytoca [8] = assay: Synergistic antibacterial activity against Klebsiella oxytoca ARC 5389 carbapenem resistant clinical isolates assessed as MIC for cefpodoxime antibacterial activity by CLSI based broth dilution method (Rvb > 64 ug/ml); type: functional
Escherichia coli [9] = assay: Antibacterial activity against Escherichia coli ARC 6078 drug resistant clinical isolates assessed as reduction in bacterial growth by CLSI based broth dilution method; type: functional
Outline: as §1

Klebsiella pneumoniae [10] = assay: Antibacterial activity against Klebsiella pneumoniae ARC 6082 drug resistant clinical isolates assessed as reduction in bacterial growth by CLSI based broth dilution method; type: functional
Outline: as §1

[11] = Cmax in Sprague-Dawley rat at 10 mg/kg, iv by LC/MS/MS analysis; type: ADME, organism-based; design: route intravenous, dose 10 mg/kg; conditions: in vivo
Outline: as §2

Klebsiella oxytoca [12] = assay: Antibacterial activity against Klebsiella oxytoca ARC 5389 carbapenem resistant clinical isolates assessed as reduction in bacterial growth by CLSI based broth dilution method; type: functional
Outline: as §1

Klebsiella pneumoniae [13] = assay: Antibacterial activity against Klebsiella pneumoniae ARC 6088 carbapenem-resistant clinical isolates assessed as reduction in bacterial growth by CLSI based broth dilution method; type: functional
Outline: as §1

Klebsiella pneumoniae [14] = assay: Antibacterial activity against Klebsiella pneumoniae ARC 6107 carbapenem resistant clinical isolates assessed as reduction in bacterial growth by CLSI based broth dilution method; type: functional
Outline: as §1

[15] = Renal clearance in Sprague-Dawley rat at 10 mg/kg, iv by LC/MS/MS analysis; type: ADME, organism-based; conditions: in vivo
Outline: as §2

Escherichia coli [16] = assay: Antibacterial activity against Escherichia coli ARC 6059 drug resistant clinical isolates assessed as reduction in bacterial growth by CLSI based broth dilution method; type: functional
Outline: as §1

Klebsiella pneumoniae [17] = assay: Synergistic antibacterial activity against Klebsiella pneumoniae ARC 6082 drug resistant clinical isolates assessed as MIC for cefpodoxime antibacterial activity by CLSI based broth dilution method (Rvb > 64 ug/ml); type: functional
Enterobacter cloacae [18] = assay: Antibacterial activity against Enterobacter cloacae ARC 6055 drug resistant clinical isolates assessed as reduction in bacterial growth by CLSI based broth dilution method; type: functional
Outline: as §1

[19] = Clearance in Sprague-Dawley rat at 10 mg/kg, iv by LC/MS/MS analysis; type: ADME, organism-based; conditions: in vivo
Outline: as §2

Klebsiella pneumoniae [20] = assay: Synergistic antibacterial activity against Klebsiella pneumoniae ARC 6098 drug resistant clinical isolates assessed as MIC for cefpodoxime antibacterial activity by CLSI based broth dilution method (Rvb > 64 ug/ml); type: functional
Escherichia coli [21] = assay: Synergistic antibacterial activity against Escherichia coli ARC 6078 drug resistant clinical isolates assessed as MIC for cefpodoxime antibacterial activity by CLSI based broth dilution method (Rvb > 64 ug/ml); type: functional
Enterobacter cloacae [22] = assay: Synergistic antibacterial activity against Enterobacter cloacae ARC 6049 drug resistant clinical isolates assessed as MIC for cefpodoxime antibacterial activity by CLSI based broth dilution method (Rvb > 64 ug/ml); type: functional
Klebsiella pneumoniae [23] = assay: Synergistic antibacterial activity against Klebsiella pneumoniae ARC 6088 carbapenem resistant clinical isolates assessed as MIC for cefpodoxime antibacterial activity by CLSI based broth dilution method (Rvb > 64 ug/ml); type: functional
[24] = Half-life in Sprague-Dawley rat at 10 mg/kg, iv by LC/MS/MS analysis; type: ADME, organism-based; conditions: in vivo
Outline: as §2

[25] = Drug excretion in Sprague-Dawley rat urine assessed as unchanged drug at 10 mg/kg, iv by LC/MS/MS analysis; type: ADME, organism-based; conditions: read-out: Drug excretion
Outline: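 Male Sprague Dawley rats, 10 mg/kg iv in 0.9% saline, n = 3. Urine assayed for unchanged parent drug, reported as percent of the administered iv dose.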

Escherichia coli [26] = assay: Antibacterial activity against Escherichia coli ARC 2687 drug resistant clinical isolates assessed as reduction in bacterial growth by CLSI based broth dilution method; type: functional
Outline: as §1

[27] = Protein binding in Sprague-Dawley rat plasma assessed as fraction unbound at 5 to 100 uM; type: ADME, cell-free; conditions: dose 5-100 µM
Outline: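 Rat plasma protein binding reported as mean percent unbound across 5–100 μM.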

Klebsiella pneumoniae [28] = assay: Antibacterial activity against Klebsiella pneumoniae ARC 6098 drug resistant clinical isolates assessed as reduction in bacterial growth by CLSI based broth dilution method; type: functional
Outline: as §1

Citrobacter freundii [29] = assay: Antibacterial activity against Citrobacter freundii ARC 3518 carbapenem resistant clinical isolates assessed as reduction in bacterial growth by CLSI based broth dilution method; type: functional
Outline: as §1

[30] = AUC in Sprague-Dawley rat at 10 mg/kg, iv by LC/MS/MS analysis; type: ADME, organism-based; design: dose 10 mg/kg; conditions: in vivo
Outline: as §2

Enterobacter cloacae [31] = assay: Synergistic antibacterial activity against Enterobacter cloacae ARC 6055 drug resistant clinical isolates assessed as MIC for cefpodoxime antibacterial activity by CLSI based broth dilution method (Rvb > 64 ug/ml); type: functional
Escherichia coli [32] = assay: Antibacterial activity against Escherichia coli ARC 6064 drug resistant clinical isolates assessed as reduction in bacterial growth by CLSI based broth dilution method; type: functional
Outline: as §1

Escherichia coli [33] = assay: Synergistic antibacterial activity against Escherichia coli ARC 6064 drug resistant clinical isolates assessed as MIC for cefpodoxime antibacterial activity by CLSI based broth dilution method (Rvb > 64 ug/ml); type: functional
[34] = Drug metabolism assessed as diamine metabolite formation
Escherichia coli [35] = assay: Synergistic antibacterial activity against Escherichia coli ARC 6059 drug resistant clinical isolates assessed as MIC for cefpodoxime antibacterial activity by CLSI based broth dilution method (Rvb > 64 ug/ml); type: functional

Work on CC1=C[C@H](C(N)=O)N2C[C@@H]1N(O[C@H](F)C(=O)O)C2=O yielded a pKi [1] of 9.47, an MIC (Escherichia coli [2]) of 0.125 mg/L and an MIC (Escherichia coli [3]) of 4 mg/L (≈ 14.6 µM). For the same compound, the MIC (Citrobacter freundii [4]) was 0.13 mg/L, the MIC (Klebsiella pneumoniae [5]) was 0.25 mg/L and the Vd [6] was 0.7 L/kg. The MIC (Enterobacter cloacae [7]) was 1 mg/L (≈ 3.66 µM), the MIC (Klebsiella oxytoca [8]) was 0.5 mg/L and the MIC (Escherichia coli [9]) was 0.25 mg/L (≈ 0.915 µM). For the same compound, the MIC (Klebsiella pneumoniae [10]) was 64 mg/L (≈ 234 µM), the Cmax [11] was 17.5 µg/mL and the MIC (Klebsiella oxytoca [12]) was 16 mg/L (≈ 58.6 µM). The MIC (Klebsiella pneumoniae [13]) was 16 mg/L (≈ 58.6 µM), the MIC (Klebsiella pneumoniae [14]) was 4 mg/L (≈ 14.6 µM) and the CL renal [15] was 0.804 L/h/kg. It also gave an MIC (Escherichia coli [16]) of 16 mg/L (≈ 58.6 µM), an MIC (Klebsiella pneumoniae [17]) of 0.125 mg/L and an MIC (Enterobacter cloacae [18]) of 1 mg/L (≈ 3.66 µM). For the same compound, the clearance [19] was 1.39 L/h/kg, the MIC (Klebsiella pneumoniae [20]) was 0.125 mg/L and the MIC (Escherichia coli [21]) was 0.25 mg/L. The MIC (Enterobacter cloacae [22]) was 0.125 mg/L, the MIC (Klebsiella pneumoniae [23]) was 0.125 mg/L and the half-life [24] was 24 min. For the same compound, the dose excreted [25] was 60%, the MIC (Escherichia coli [26]) was 0.5 mg/L (≈ 1.83 µM) and the fraction unbound [27] was 91%. It also gave an MIC (Klebsiella pneumoniae [28]) of 16 mg/L (≈ 58.6 µM), an MIC (Citrobacter freundii [29]) of 0.25 mg/L (≈ 0.915 µM) and an AUC [30] of 7.19 µg·h/mL. For the same compound, the MIC (Enterobacter cloacae [31]) was 0.125 mg/L, the MIC (Escherichia coli [32]) was 8 mg/L (≈ 29.3 µM) and the MIC (Escherichia coli [33]) was 0.5 mg/L. For the same compound, the Drug metabolism [34] was “Metabolite detected” and the MIC (Escherichia coli [35]) was 0.125 mg/L.
